pIC50: −log10 of the molar value. Activity calls are given as the source filed them. No cut-off for these calls is given here.
Assays:
[1] = biological target: Sodium channel protein type 5 subunit alpha (Homo sapiens, UniProt Q14524); experiment: Inhibition of recombinant human Nav1.5 expressed in HEK293 cells assessed as reduction in peak inward current at -50 mV holding potential measured after 600 secs by IonWorks Barracuda patch-clamp assay; format: cell-based
Method in brief: (§1)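 HEK293 cells expressing the channel, measured by population patch clamp on IonWorks Barracuda. External solution (mM): 137 NaCl, 4 KCl, 1 MgCl2, 1.8 CaCl2, 10 HEPES, 10 glucose, pH 7.4. Internal: K-gluconate/KCl, pH 7.2. Compound incubated 600 s between pre- and post-compound reads. Nav1.7: held at -60 mV, 300 ms at -100 mV, then 20 ms test pulse to -20 mV. Nav1.5: held at -40/-50 mV, 300 ms at -100 mV, then step to -10 mV to inactivate.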

[2] = biological target: T1, Sodium channel protein type 9 subunit alpha (Homo sapiens, UniProt Q15858); experiment: Inhibition of recombinant human Nav1.7 expressed in HEK293 cells assessed as reduction in peak inward current at -60 mV holding potential measured after 600 secs by IonWorks Barracuda patch-clamp assay; format: cell-based
Method in brief: as §1, with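 “Barracuda.” for “Barracuda. External solution (mM): 137 NaCl, 4 KCl, 1 MgCl2, 1.8 CaCl2, 10 HEPES, 10 glucose, pH 7.4.”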

Cytochrome P450 3A4 = Cytochrome P450 3A4 (Homo sapiens, UniProt P08684); experiment: Inhibition of human CYP3A4 assessed as inhibition of dealkylation
Chain of Cytochrome P450 3A4 (P08684 whole entry): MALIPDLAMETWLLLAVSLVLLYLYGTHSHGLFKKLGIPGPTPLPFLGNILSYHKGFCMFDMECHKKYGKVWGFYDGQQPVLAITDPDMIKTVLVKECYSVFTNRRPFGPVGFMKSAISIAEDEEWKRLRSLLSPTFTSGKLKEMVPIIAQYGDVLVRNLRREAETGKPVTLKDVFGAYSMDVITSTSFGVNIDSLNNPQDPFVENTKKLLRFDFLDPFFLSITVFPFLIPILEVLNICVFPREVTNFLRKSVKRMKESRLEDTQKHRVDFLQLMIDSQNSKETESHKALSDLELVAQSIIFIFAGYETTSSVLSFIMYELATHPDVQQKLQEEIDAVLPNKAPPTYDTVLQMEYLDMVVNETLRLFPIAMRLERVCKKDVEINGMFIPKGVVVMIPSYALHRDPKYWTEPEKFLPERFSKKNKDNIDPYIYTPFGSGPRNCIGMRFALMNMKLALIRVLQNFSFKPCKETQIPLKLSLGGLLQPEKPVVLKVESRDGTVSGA

Plasma [3] = experiment: Free plasma concentration in CD-1 mouse at 30 mg/kg, po measured 75 mins post dosage; format: ADME, organism-based; settings: in vivo, 1.25 h
[4] = Drug uptake in CD-1 mouse DRG neurons at 30 mg/kg, po measured 75 mins post dosage; format: ADME, organism-based, DRG neuron; settings: read-out: Drug uptake
[5] = Apparent permeability of the compound at pH 7.4 by PAMPA assay; format: physicochemical
[6] = Apparent permeability of the compound at pH 5.5 by PAMPA assay; format: physicochemical
[7] = biological target: T2, Sodium channel protein type 9 subunit alpha (Mus musculus, UniProt Q62205); experiment: Inhibition of recombinant mouse Nav1.7 expressed in HEK293 cells assessed as reduction in peak inward current at -70 mV holding potential measured after 600 secs by manual patch clamp electrophysiology assay; format: cell-based
T2 sequence (Q62205 whole entry): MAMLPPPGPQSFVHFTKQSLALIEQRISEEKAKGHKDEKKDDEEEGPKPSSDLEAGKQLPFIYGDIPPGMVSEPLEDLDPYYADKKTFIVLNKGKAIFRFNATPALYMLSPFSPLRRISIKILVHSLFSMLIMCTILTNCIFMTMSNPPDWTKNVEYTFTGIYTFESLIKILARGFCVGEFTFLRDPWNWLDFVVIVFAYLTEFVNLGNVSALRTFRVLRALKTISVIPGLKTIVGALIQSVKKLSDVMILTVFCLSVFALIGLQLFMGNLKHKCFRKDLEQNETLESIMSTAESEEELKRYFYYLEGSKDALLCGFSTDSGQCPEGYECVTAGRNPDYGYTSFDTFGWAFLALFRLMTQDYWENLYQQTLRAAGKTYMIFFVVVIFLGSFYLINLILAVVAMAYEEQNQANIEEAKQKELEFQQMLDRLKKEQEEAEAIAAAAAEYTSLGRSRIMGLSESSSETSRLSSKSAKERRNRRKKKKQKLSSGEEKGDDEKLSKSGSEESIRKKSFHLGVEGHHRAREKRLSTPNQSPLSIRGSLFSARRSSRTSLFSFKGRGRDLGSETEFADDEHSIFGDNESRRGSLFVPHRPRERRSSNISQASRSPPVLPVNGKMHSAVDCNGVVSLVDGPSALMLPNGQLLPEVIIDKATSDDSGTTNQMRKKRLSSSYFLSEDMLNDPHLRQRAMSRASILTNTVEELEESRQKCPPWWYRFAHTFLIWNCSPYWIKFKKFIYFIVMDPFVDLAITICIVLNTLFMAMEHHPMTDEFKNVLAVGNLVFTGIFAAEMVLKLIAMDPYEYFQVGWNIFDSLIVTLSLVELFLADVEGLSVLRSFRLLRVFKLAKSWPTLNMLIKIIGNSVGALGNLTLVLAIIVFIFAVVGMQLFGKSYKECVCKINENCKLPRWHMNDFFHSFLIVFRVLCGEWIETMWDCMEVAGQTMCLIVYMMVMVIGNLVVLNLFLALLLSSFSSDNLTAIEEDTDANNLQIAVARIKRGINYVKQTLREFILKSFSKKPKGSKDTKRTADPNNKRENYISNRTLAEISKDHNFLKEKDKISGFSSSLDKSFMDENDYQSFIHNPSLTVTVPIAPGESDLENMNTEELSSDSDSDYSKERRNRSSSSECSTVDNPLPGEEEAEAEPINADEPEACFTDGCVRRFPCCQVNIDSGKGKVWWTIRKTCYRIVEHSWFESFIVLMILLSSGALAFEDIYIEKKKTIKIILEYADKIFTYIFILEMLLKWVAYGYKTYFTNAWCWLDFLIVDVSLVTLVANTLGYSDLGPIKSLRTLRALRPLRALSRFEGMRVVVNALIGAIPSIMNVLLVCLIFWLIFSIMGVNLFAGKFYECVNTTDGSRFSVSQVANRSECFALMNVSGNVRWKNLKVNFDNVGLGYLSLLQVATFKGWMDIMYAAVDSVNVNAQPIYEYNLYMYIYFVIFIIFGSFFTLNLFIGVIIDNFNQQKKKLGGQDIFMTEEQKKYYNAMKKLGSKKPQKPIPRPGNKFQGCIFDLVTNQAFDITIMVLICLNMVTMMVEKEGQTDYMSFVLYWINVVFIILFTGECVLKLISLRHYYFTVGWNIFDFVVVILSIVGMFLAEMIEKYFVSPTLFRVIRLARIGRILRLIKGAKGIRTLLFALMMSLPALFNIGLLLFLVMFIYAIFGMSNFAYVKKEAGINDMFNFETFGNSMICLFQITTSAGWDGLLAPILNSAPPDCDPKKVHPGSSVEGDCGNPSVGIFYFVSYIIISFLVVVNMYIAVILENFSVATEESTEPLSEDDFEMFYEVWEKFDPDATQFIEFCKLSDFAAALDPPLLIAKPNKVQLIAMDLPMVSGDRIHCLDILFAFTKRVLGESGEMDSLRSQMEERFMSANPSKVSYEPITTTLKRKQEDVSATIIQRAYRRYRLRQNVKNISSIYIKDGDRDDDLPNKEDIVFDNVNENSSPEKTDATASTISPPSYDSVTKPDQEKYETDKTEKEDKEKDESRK
Method in brief: (§2)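 Whole-cell manual patch clamp of HEK293 cells stably expressing recombinant Nav1.7, holding potential -70 mV (partially inactivated state). Pipette solution (mM): 50 CsCl, 90 CsF, 10 NaF, 2 MgCl2, 10 EGTA, 10 HEPES, pH 7.2; electrode resistance 1-4 MOhm. Percent inhibition of peak inward current; IC50 from a Hill fit to the averaged data; mean ± SEM.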

[8] = Fraction unbound in CD-1 mouse plasma; format: ADME, cell-free
[9] = biological target: T1, Sodium channel protein type 9 subunit alpha; experiment: Inhibition of recombinant human Nav1.7 expressed in HEK293 cells assessed as reduction in peak inward current at -70 mV holding potential measured after 600 secs by manual patch clamp electrophysiology assay; format: cell-based
Method in brief: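 Whole-cell manual patch clamp of HEK293 cells stably expressing recombinant human Nav1.7, held at -70 mV (partially inactivated state). The pipette solution (mM) was 50 CsCl, 90 CsF, 10 NaF, 2 MgCl₂, 10 EGTA and 10 HEPES, pH 7.2, with electrodes of 1-4 MOhm. Percent inhibition of peak inward current was calculated, and IC50 came from a Hill fit to averaged percent inhibition (mean ± S.E.M.).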

[10] = Plasma concentration in CD-1 mouse at 30 mg/kg, po measured 75 mins post dosage; format: ADME, organism-based
Mus musculus [11] = experiment: Antinociceptive activity in CD-1 mouse assessed as reduction in formalin-stimulated paw flinching at 100 mg/kg, po administered prior to formalin challenge measured up to 5 mins
[12] = biological target: Sodium channel protein type 9 subunit alpha (Rattus norvegicus, UniProt O08562); experiment: Inhibition of rat Nav1.7 assessed as reduction in peak inward current at -70 mV holding potential measured after 600 secs by manual patch clamp electrophysiology assay; method in brief: as §2
Mus musculus [13] = experiment: Antinociceptive activity in CD-1 mouse assessed as reduction in formalin-stimulated paw flinching at 100 mg/kg, po administered 30 mins prior to formalin challenge measured up to 45 mins; format: functional, organism-based
Method in brief: (§3)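 Male CD1 mice, oral dosing (10 mL/kg) of compound or vehicle before formalin; 20 μL of 5% formalin (w/v in saline) injected SC into the dorsal right hind paw, which carried a glued metal band, after 60 min acclimation in an individual chamber. Flinching counted automatically for 45 min: phase I is the first 5 min, phase II is 15-45 min. Mean ± SEM, n=10-14/group, ANOVA with Dunnett's test.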

Plasma [14] = experiment: Free plasma concentration in CD-1 mouse at 100 mg/kg, po measured 60 mins post dosage; settings: in vivo, 1 h
[15] = biological target: T2, Sodium channel protein type 9 subunit alpha; experiment: Inhibition of Nav1.7 in C57BL/6 mouse DRG neurons assessed as reduction in native TTX-S current amplitude by manual patch clamp electrophysiology assay
[16] = biological target: T1, Sodium channel protein type 9 subunit alpha; experiment: Inhibition of recombinant human Nav1.7 expressed in HEK293 cells assessed as reduction in peak inward current at -120 mV holding potential by manual whole-cell patch-clamp assay
Mus musculus [17] = experiment: Antinociceptive activity in CD-1 mouse assessed as reduction in formalin-stimulated paw flinching at 30 mg/kg, po administered 30 mins prior to formalin challenge measured up to 45 mins; format: functional, organism-based; method in brief: as §3
Mus musculus [18] = experiment: Antinociceptive activity in CD-1 mouse assessed as reduction in formalin-stimulated paw flinching at 60 mg/kg, po administered 30 mins prior to formalin challenge measured up to 45 mins; format: functional, organism-based; method in brief: as §3
Plasma [19] = experiment: Free plasma concentration in CD-1 mouse at 60 mg/kg, po measured 60 mins post dosage; settings: in vivo, 1 h
Mus musculus [20] = experiment: Antinociceptive activity in CD-1 mouse assessed as reduction in formalin-stimulated paw flinching at 60 mg/kg, po administered 30 mins prior to formalin challenge measured up to 5 mins; format: functional, organism-based; method in brief: as §3

Chain of Sodium channel protein type 5 subunit alpha (Q14524 whole entry): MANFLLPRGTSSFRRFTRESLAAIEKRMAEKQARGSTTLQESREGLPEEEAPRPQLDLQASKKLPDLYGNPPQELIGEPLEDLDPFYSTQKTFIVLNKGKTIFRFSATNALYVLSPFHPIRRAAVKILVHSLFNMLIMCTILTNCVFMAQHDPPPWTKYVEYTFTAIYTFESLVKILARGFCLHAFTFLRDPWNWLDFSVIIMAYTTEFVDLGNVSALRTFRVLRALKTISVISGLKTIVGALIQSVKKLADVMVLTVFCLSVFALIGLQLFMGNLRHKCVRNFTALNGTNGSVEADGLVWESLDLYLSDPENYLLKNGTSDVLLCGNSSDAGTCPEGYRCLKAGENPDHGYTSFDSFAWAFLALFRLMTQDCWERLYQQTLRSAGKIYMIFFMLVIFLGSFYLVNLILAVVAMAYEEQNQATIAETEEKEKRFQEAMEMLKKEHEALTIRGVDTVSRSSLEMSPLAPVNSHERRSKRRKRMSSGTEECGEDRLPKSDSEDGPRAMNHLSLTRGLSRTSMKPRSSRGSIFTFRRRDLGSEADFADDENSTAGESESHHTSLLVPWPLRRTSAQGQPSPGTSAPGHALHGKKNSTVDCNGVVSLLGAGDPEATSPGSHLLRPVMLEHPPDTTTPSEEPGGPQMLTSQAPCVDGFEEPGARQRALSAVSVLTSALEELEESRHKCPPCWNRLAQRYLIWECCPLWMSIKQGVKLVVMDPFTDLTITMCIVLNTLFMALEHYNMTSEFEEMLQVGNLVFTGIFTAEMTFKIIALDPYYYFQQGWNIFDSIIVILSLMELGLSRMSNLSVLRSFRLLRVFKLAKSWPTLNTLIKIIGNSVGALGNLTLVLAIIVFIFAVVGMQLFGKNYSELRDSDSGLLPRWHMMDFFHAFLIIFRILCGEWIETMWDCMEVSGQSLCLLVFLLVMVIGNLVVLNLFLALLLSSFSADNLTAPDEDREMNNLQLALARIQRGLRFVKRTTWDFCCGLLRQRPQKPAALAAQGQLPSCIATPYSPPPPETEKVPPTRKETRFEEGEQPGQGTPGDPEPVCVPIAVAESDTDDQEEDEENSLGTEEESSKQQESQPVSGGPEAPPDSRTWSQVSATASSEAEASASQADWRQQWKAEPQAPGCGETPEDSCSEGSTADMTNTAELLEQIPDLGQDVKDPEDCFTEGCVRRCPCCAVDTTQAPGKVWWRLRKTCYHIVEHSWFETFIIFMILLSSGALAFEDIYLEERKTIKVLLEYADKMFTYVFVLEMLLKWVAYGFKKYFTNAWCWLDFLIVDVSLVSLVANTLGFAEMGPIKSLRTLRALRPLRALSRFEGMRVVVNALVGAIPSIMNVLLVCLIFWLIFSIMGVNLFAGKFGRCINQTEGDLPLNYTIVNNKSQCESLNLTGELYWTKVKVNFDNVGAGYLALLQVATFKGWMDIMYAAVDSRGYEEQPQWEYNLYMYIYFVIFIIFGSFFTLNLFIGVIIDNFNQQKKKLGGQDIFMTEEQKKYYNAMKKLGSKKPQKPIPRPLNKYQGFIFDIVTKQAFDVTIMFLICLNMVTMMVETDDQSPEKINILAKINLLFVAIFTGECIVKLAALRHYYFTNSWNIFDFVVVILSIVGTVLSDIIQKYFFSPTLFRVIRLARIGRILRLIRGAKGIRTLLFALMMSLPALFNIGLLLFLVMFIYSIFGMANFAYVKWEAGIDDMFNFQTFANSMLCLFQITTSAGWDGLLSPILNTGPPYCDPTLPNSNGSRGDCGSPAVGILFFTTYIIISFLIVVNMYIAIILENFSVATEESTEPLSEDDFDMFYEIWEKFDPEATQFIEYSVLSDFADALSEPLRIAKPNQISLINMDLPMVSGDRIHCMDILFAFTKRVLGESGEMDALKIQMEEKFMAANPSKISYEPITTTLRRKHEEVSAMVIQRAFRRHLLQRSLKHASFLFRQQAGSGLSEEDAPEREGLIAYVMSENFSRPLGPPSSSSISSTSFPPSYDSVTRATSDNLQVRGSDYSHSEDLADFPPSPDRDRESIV

Structure (SMILES) | pIC50 [2] | pIC50 [1] | further results
N[C@H]1CC[C@](CCOc2cc(F)c(S(=O)(=O)Nc3ncns3)cc2Cl)(c2ccccc2)CC1 |  | < 4.52 | 
CN1CCC(CCNc2cc(F)c(S(=O)(=O)Nc3nccs3)cc2Cl)CC1 |  | < 4.52 | 
O=S(=O)(Nc1nccs1)c1cc(Cl)c(NCC2CNCCO2)cc1F (racemic) | 7.16 | < 4.52 | pIC50 (Cytochrome P450 3A4): 4.70
N[C@H]1CC[C@@](CCNc2cc(F)c(S(=O)(=O)Nc3nccs3)cc2Cl)(c2ccccc2)CC1 |  | < 4.52 | pIC50 (Cytochrome P450 3A4): 5.01
N[C@H]1CC[C@H](CNc2cc(F)c(S(=O)(=O)Nc3nccs3)cc2Cl)CC1 |  | < 4.52 | 
O=S(=O)(Nc1ncns1)c1cc(F)c(OCC[C@]2(c3ccccc3)CC[C@H](NC3CC3)CC2)cc1F |  | < 4.52 | 
CN1C(C)(C)CC(Nc2cc(F)c(S(=O)(=O)Nc3nccs3)cc2Cl)CC1(C)C | 7.57 | < 4.52 | Cp(f) (Plasma [3]): 280 nM; concentration at 1.25 h [4]: 1500 nM; Papp [5]: 24.1 ×10⁻⁶ cm/s; Papp [6]: 2.3 ×10⁻⁶ cm/s; pIC50 [7]: 7.52; fraction unbound [8]: 0.23; pIC50 [9]: 7.77; concentration at 1.25 h [10]: 1100 nM; pIC50 (Cytochrome P450 3A4): 4.70
O=S(=O)(Nc1nccs1)c1cc(Cl)c(NCC2(CN3CCCC3)CC2)cc1F |  | 5.29 | Cp(f) (Plasma [3]): 240 nM; concentration at 1.25 h [4]: 1500 nM; Papp [5]: 94.9 ×10⁻⁶ cm/s; Papp [6]: 4.7 ×10⁻⁶ cm/s; pIC50 [7]: 7.29; fraction unbound [8]: 0.2; Activity (Mus musculus [17]): Active; pIC50 [9]: 7.92; concentration at 1.25 h [10]: 1200 nM; pIC50 (Cytochrome P450 3A4): 4.70
N[C@H]1CC[C@@H](CNc2cc(F)c(S(=O)(=O)Nc3ncns3)cc2Cl)CC1 |  | 5.59 | pIC50 (Cytochrome P450 3A4): 5.64
N[C@H]1CC[C@@](CCOc2cc(F)c(S(=O)(=O)Nc3ncns3)cc2Cl)(c2ccccc2)CC1 |  | < 4.52 | 
O=S(=O)(Nc1nccs1)c1cc(Cl)c(NCC23CCCN2CCC3)cc1F |  |  | Activity (Mus musculus [18]): Active; Cp(f) (Plasma [19]): 1270 nM; Activity (Mus musculus [20]): inactive
CN[C@H]1CC[C@@](CCOc2cc(F)c(S(=O)(=O)Nc3ncns3)cc2F)(c2ccccc2)CC1 |  | < 4.52 | 
CN[C@H]1CC[C@](CCOc2cc(F)c(S(=O)(=O)Nc3ncns3)cc2F)(c2ccccc2)CC1 |  | < 4.52 | 
N[C@H]1CC[C@@](CCOc2cc(F)c(S(=O)(=O)Nc3ncns3)cc2F)(c2ccc(Cl)cc2)CC1 |  | < 4.52 | 
N[C@H]1CC[C@](CCNc2cc(F)c(S(=O)(=O)Nc3nccs3)cc2Cl)(c2ccccc2)CC1 |  | < 4.52 | pIC50 (Cytochrome P450 3A4): 5.17
O=S(=O)(Nc1nccs1)c1cc(Cl)c(NCCC2CNC2)cc1F |  | < 4.52 | 
O=S(=O)(Nc1ncns1)c1cc(F)c(OCC[C@]2(c3ccccc3)CC[C@@H](NC3CC3)CC2)cc1F |  | < 4.52 | 
N[C@H]1CC[C@@H](CCNc2cc(F)c(S(=O)(=O)Nc3nccs3)cc2Cl)CC1 |  | 5.31 | 
O=S(=O)(Nc1nccs1)c1cc(Cl)c(NCCC2CCNCC2)cc1F |  | < 4.52 | 
N[C@H]1CC[C@](CCOc2cc(F)c(S(=O)(=O)Nc3ncns3)cc2F)(c2ccc(Cl)cc2)CC1 |  | < 4.52 | 

More lines, main results first:

pIC50 [2] | Structure (SMILES) | pIC50 [1] | further results
7.85 | O=S(=O)(Nc1nccs1)c1cc(Cl)c(NCCC2CCNC2)cc1F (racemic) | < 4.52 | 
6.49 | CC(=O)N1CCCC(CNc2cc(F)c(S(=O)(=O)Nc3nccs3)cc2Cl)C1 (racemic) | < 4.52 | 
6.58 | CN1CCCC(CNc2cc(F)c(S(=O)(=O)Nc3nccs3)cc2Cl)C1 (racemic) | < 4.52 | 
7.31 | O=S(=O)(Nc1nccs1)c1cc(Cl)c(NC[C@H]2CCCNC2)cc1F | < 4.52 | pIC50 (Cytochrome P450 3A4): 4.70
8.22 | N[C@H]1CC[C@@H](CNc2cc(F)c(S(=O)(=O)Nc3nccs3)cc2Cl)CC1 | 5.72 | Activity (Mus musculus [11]): inactive; pIC50 [7]: 8.12; pIC50 [12]: 7.91; Activity (Mus musculus [13]): inactive; Cp(f) (Plasma [14]): 320 nM; pIC50 [15]: 8.22; fraction unbound [8]: 0.08; pIC50 [9]: 8.40; pIC50 [16]: 5.03
7.82 | O=S(=O)(Nc1ncns1)c1cc(Cl)c(NCCC2CCCCN2)cc1F (racemic) |  | 
8.70 | O=S(=O)(Nc1ncns1)c1cc(F)c(OC[C@@H]2CNCC[C@H]2c2ccc(Cl)cc2)cc1F |  | 
6.68 | O=S(=O)(Nc1nccs1)c1cc(Cl)c(NC[C@@H]2CCCN(O)C2)cc1F |  | 
7.11 | O=S(=O)(Nc1ncns1)c1cc(F)c(OCCC2(c3ccc(Cl)cc3)CCNCC2)cc1F |  | 
7.11 | C[C@]1(CCOc2cc(F)c(S(=O)(=O)Nc3ncns3)cc2F)CC[C@@H](N)CC1 | < 4.52 | 
7.24 | O=S(=O)(Nc1nccs1)c1cc(Cl)c(NC[C@@H]2CCCNC2)cc1F |  | pIC50 (Cytochrome P450 3A4): 4.70
6.73 | O=S(=O)(Nc1nccs1)c1cc(Cl)c(NC[C@H]2CCCN(O)C2)cc1F |  | 
6.42 | C[C@]1(CCOc2cc(F)c(S(=O)(=O)Nc3ncns3)cc2F)CC[C@H](N)CC1 | < 4.52 | 
7.82 | N[C@H]1CC[C@](CCOc2cc(F)c(S(=O)(=O)Nc3ncns3)cc2F)(c2ccccc2)CC1 | < 4.52 | 
6.47 | O=S(=O)(Nc1nccs1)c1cc(Cl)c(NCC2CNC2)cc1F | < 4.52 | 
6.33 | N[C@H]1CC[C@@](CCOc2cc(F)c(S(=O)(=O)Nc3ncns3)cc2F)(c2ccccc2)CC1 | < 4.52 | 
6.05 | O=S(=O)(Nc1ncns1)c1cc(F)c(OCC2(c3ccc(Cl)cc3)CCNCC2)cc1F |  | 
